# Laboratory results taken from ChEMBL document CHEMBL3244285, “Hypotensive phospholipids. Some stable analogues of Darmstoff” (J Med Chem, 1978).
# The source made the active and inactive calls. The rule behind the calls is not given here.
# Experiments:
# Rattus norvegicus [1] = experiment: Toxicity in awake normotensive rat assessed as decrease in heart rate at 1 mg/100 g, iv measured within 2 mins in presence of beta-adrenergic inhibitor propranolol; type: organism-based; conditions: in vivo
# [2] = Stability of the compound in 0.9% sodium chloride solution at 5 degC measured after 24 hrs; type: physicochemical
# In short: (§1)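 Solution stability was tested by storing drug solutions in 0.9% NaCl at 5 °C. At the stated storage times the stored solutions were given iv to catheterized, unrestrained normotensive rats, and blood pressure and heart-rate responses were re-measured by arterial strain gauge.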
# Rattus norvegicus [3] = experiment: Toxicity in awake normotensive rat assessed as decrease in heart rate at 1 mg/100 g, iv measured for 10 mins; type: organism-based; conditions: in vivo
# In short: (§2)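 Chronically catheterized, unrestrained normotensive rats received iv drug in 0.9% NaCl through the venous catheter. Heart rate was followed continuously on chart records from the arterial strain-gauge trace, from the moment of injection for at least 10 min.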
# Rattus norvegicus [4] = experiment: Toxicity in awake normotensive rat assessed as heart rate at 1 mg/100 g, iv measured within 2 mins (reference value: 430 +/- 40/min); type: organism-based; conditions: in vivo
# Rattus norvegicus [5] = experiment: Hypotensive activity in awake normotensive rat assessed as mean blood pressure at 1 mg/100 g, iv measured within 2 mins (reference value: 115 +/- 17 mmHg); type: functional
# Rattus norvegicus [6] = experiment: Hypotensive activity in awake normotensive rat assessed as decrease in mean blood pressure at 1 mg/100 g, iv measured within 2 mins in presence of beta-adrenergic inhibitor propranolol; type: functional, organism-based
# Rattus norvegicus [7] = experiment: Hypotensive activity in awake normotensive rat assessed as mean blood pressure at 1 mg/100 g, iv measured within 2 mins (reference value: 130 +/- 6.9 mmHg); type: functional
# [8] = Stability of the compound in 0.9% sodium chloride solution at 5 degC measured after 72 hrs; type: physicochemical; in short: as §1
# Rattus norvegicus [9] = experiment: Toxicity in awake normotensive rat assessed as heart rate at 1 mg/100 g, iv measured within 2 mins (reference value: 450 +/- 57/min); type: organism-based; conditions: in vivo
# Rattus norvegicus [10] = experiment: Hypotensive activity in awake normotensive rat assessed as mean blood pressure at 1 mg/100 g, iv measured within 2 mins (reference value: 125 +/- 16 mmHg); type: functional
# Rattus norvegicus [11] = species on record: Rattus norvegicus; experiment: Hypotensive activity in spontaneous hypertensive rat model measured after 48 hrs; type: functional, organism-based
# Rattus norvegicus [12] = experiment: Toxicity in awake normotensive rat assessed as decrease in heart rate at 2 mg/100 g, iv measured for 10 mins; type: organism-based; conditions: in vivo; in short: as §2
# [13] = Stability of the compound in 0.9% sodium chloride solution at 5 degC measured within 1 hr; type: physicochemical; in short: as §1
# Rattus norvegicus [14] = species on record: Rattus norvegicus; experiment: Toxicity in spontaneous hypertensive rat model assessed as bradycardia measured after 48 hrs; type: organism-based; conditions: in vivo
# Rattus norvegicus [15] = experiment: Toxicity in awake normotensive rat assessed as decrease in heart rate at 2 mg/100 g, iv measured within 2 mins in presence of beta-adrenergic inhibitor propranolol; type: organism-based; conditions: in vivo
# Rattus norvegicus [16] = experiment: Hypotensive activity in awake normotensive rat assessed as decrease in mean blood pressure at 2 mg/100 g, iv measured within 2 mins in presence of beta-adrenergic inhibitor propranolol; type: functional, organism-based
# Rattus norvegicus [17] = experiment: Hypotensive activity in awake normotensive rat assessed as mean blood pressure at 2 mg/100 g, iv measured within 2 mins (reference value: 125 mmHg); type: functional
# Rattus norvegicus [18] = experiment: Toxicity in awake normotensive rat assessed as heart rate at 2 mg/100 g, iv measured within 2 mins (reference value: 420/min); type: organism-based; conditions: in vivo
# Rattus norvegicus [19] = experiment: Toxicity in awake normotensive rat assessed as heart rate at 1 mg/100 g, iv measured within 2 mins (reference value: 430 +/- 50/min); type: organism-based; conditions: in vivo
# Rattus norvegicus [20] = experiment: Toxicity in awake normotensive rat assessed as cardiac arrest at 4 mg/100 g, iv measured within 2 mins; type: organism-based; conditions: in vivo
Structure (SMILES),Activity (Rattus norvegicus [1]),Stability [2],Activity (Rattus norvegicus [3]),heart rate (Rattus norvegicus [4]) [beats/min],Activity (Rattus norvegicus [5]) [mmHg],Activity (Rattus norvegicus [6]),Activity (Rattus norvegicus [7]) [mmHg],Stability [8],heart rate (Rattus norvegicus [9]) [beats/min],Activity (Rattus norvegicus [10]) [mmHg],Activity (Rattus norvegicus [11]),Activity (Rattus norvegicus [12]),Stability [13],Activity (Rattus norvegicus [14]),Activity (Rattus norvegicus [15]),Activity (Rattus norvegicus [16]),Activity (Rattus norvegicus [17]) [mmHg],heart rate (Rattus norvegicus [18]) [beats/min],heart rate (Rattus norvegicus [19]) [beats/min],Activity (Rattus norvegicus [20])
CCCCCCCCCCCCCCCC1CCC(COP(=O)([O-])O)O1.[Na+] (stereo unspecified),Toxic,Stable,Toxic,350,100,Active,–,–,–,–,–,–,–,–,–,–,–,–,–,–
CCCCCCCCCCCCCCCC1CCC(COP(=O)([O-])O)C1.[Na+] (stereo unspecified),Toxic,–,Toxic,–,–,Active,120,Stable,375,–,–,–,–,–,–,–,–,–,–,–
CCCCCCCCCCCCCCCC1OCC(COP(=O)([O-])O)O1.[Na+] (stereo unspecified),Toxic,–,Toxic,–,–,Active,–,–,–,100,Active,Toxic,Unstable,Toxic,Toxic,Active,100,250,310,Toxic
